Screening data from PubChem.
DENV2 CPE rescue = inhibitors of DENV2 cytopathic effect, primary screen, cell-based, plate reader, single concentration; DENV2-infected cells, cytopathic effect rescue; CPE inhibition, % at 9.99 µM; hit rate 1.7% among 350,000; in the data active means CPE inhibition above about 20%, passing the limit was not always enough; inconclusive means no clear call, values can overlap the other calls; tested in BHK-21 cells;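 further: 0% = median of neutral control wells and 100% = median of positive control wells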
XiGFP reactiv = activators of inactive X chromosome reactivation, primary screen, imaging, XiGFP fibroblasts, GFP high-content imaging, set 2 | XiGFP mouse fibroblasts, % GFP-positive cells imaging, 3 d; cells co-treated with 5-aza-dC sensitizer; scaled so ellipticine positive control = 100% | activation, % at 7.58 µM | hit rate 0.055% among 360,000 | AID 743238, 2013;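 active means mean normalized replicate activation at least 10% and every replicate at or above 10%; inconclusive means only one of the two criteria met; inactive means mean below 10% and not all replicates reach 10%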;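 further: 0% = median of on-plate neutral control wells and 100% = ellipticine 6 µM median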
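System: SV40-immortalized XiGFP fibroblast cells, line 68-5-11 / Incubation: 3-day compound exposure, then 15 min fixation at room temperature / Compound: single concentration per compound, delivered by pin transfer / Buffer or medium: DMEM plus 5-aza-dC sensitizer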
CFTR F508del cor = F508del CFTR correction, initial screen, CFBE line, single point. activity (quench increase), % at 7.58 µM. hit rate 0.36% among 350,000. CFBE cells, YFP halide quenching; stimulated with forskolin plus potentiator P3; % fluorescence drop versus neutral controls;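 active means mean added fluorescence quench of at least 8% versus neutral control, with both replicates also reaching 8%; inconclusive means only one of the mean or replicate conditions met; inactive means mean below 8% and not both replicates reaching 8%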;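 further: cells transiently co-express mutant CFTR-F508del with the halide-sensitive YFP; corrector assay measuring rescue of mutant channel to the surface after 24 h compound exposure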
PGC1a acetyl inh = inhibitors of PGC1a acetylation signal, primary screen, cell-based, U2OS, AlphaScreen, inhibitor mode; AID 651687, 2012; hit rate 0.17% among 350,000; AlphaScreen anti-acetyl-lysine; with virally co-expressed GCN5 acetyltransferase; inhibition, % at 15.6 µM;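 active means every replicate shows inhibition of at least 40%; inconclusive means mean inhibition at least 40% but some replicate below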;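 further: 0% = neutral control wells and 100% = positive control wells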
Cneo AK release = Cryptococcus neoformans cell lysis inducers, primary screen, AK release luminescence, single concentration. C. neoformans lysis, adenylate kinase release luminescence, 4 h; normalised: neutral wells 0, clomiphene wells 100. lysis activity, % at 15 µM. hit rate 0.2% among 360,000. AID 651654, 2012;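 active means mean lysis activity across replicates of at least 80%, whatever share of replicates individually reach that level; inactive means mean lysis activity below 80%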
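Test system: log-phase Cryptococcus neoformans yeast cells; Quantity: yeast cell density of 5 × 10^6 cells/mL; Buffer or medium: YPD; Doses: single compound concentration per well; Timing: 4 h at 37 °C static, read 1 h later; Measured by: AK luminescence; Read-out basis: lysis from increased AK signal; Control set: Clomiphene as positive control.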
FN deposit inh = inhibitors of fibronectin matrix deposition, primary screen, AH1F cells, Alexa488-fibronectin fluorescence, plate reader; inhibition, % at 12.6 µM; AH1F fibroblasts, overnight; hit rate 0.086% among 350,000;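 active means mean inhibition across replicates of 30% or more, regardless of how many single replicates reach that level; inconclusive means mean under 30% yet at least half of replicates reach 30%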;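 further: positive control wells lacked labelled fibronectin entirely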
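test system = AH1F fibroblasts assembling fluorescent fibronectin matrix | quantity = 10000 AH1F cells per well | buffer or medium = DMEM plus 2% serum, read in PBS | doses = single dose, pinned | incubation = 1 h cell attachment, overnight exposure to compound and label | detection = fluorescence at 485 nm excitation, 525 nm emission | read-out basis = inhibition from reduced deposited-fibronectin fluorescence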
* marks the source's active call; other numbers are inactive results; ? = inconclusive; nt = not tested or not shown; ! = not active in a repeat. Most compounds without a hit are left out; they make up all but 1.9% or so of the library.

SMILES	DENV2 CPE rescue	XiGFP reactiv	CFTR F508del cor	PGC1a acetyl inh	Cneo AK release	FN deposit inh
CC(C)NC(=O)N(C)C[C@@H]1Oc2c(cccc2N(C)C)C(=O)N(C)C[C@@H]1C	nt	-0.1	nt	nt	nt	-11.4
O=C1c2ccc3c4c(ccc(c24)C(=O)N1CCCCO)C(=O)N(CCCCO)C3=O	1.3	0.0	18.2*	nt	nt	-3.9
Cc1noc(C)c1S(=O)(=O)Nc1ccc2c(c1)C(=O)N([C@H](C)CO)C[C@@H](C)[C@H](CN(C)C(=O)CCCN(C)C)OCCCC[C@@H](C)O2	-11.7	0.1	2.5	8.8	-8.8	nt
COc1ccc(CC(=O)NCC2CCCN(Cc3ccc(OC(F)(F)F)cc3)C2)cc1 (stereo not drawn)	20.0*	0.1	1.3	-25.4	-0.3	-0.4
COc1ccccc1NS(=O)(=O)c1cc(C(=O)N2CCCCCC2)ccc1C	1.0	-0.5	17.9*	-4.6	-0.4	-6.1
CO[C@@H]1CN(C)C(=O)c2ccc(NS(=O)(=O)c3ccc(Oc4ccccc4)cc3)cc2OC[C@H](C)NC[C@@H]1C	-1.4	0.0	1.8	2.2	5.2	-12.0
COCC(=O)Nc1ccc2c(c1)OC[C@H](C)N(Cc1cc(F)ccc1F)C[C@H](C)[C@@H](OC)CN(C)C2=O	-8.3	0.2	-0.7	-8.3	nt	-5.3
Cc1noc(C)c1NC(=O)N(C)C[C@H]1Oc2c(NC(=O)c3ccc(-c4nccs4)cc3)cccc2C(=O)N([C@@H](C)CO)C[C@H]1C	24.3*	-0.9	-0.8	-4.4	63.7	-5.5
Cc1noc(C)c1S(=O)(=O)Nc1ccc2c(c1)C(=O)N([C@H](C)CO)C[C@H](C)[C@H](CN(C)C(=O)Nc1ccccc1)OCCCC[C@H](C)O2	32.6*	0.1	-2.0	-9.9	-4.3	-6.7
CS(=O)(=O)N1C[C@@H]2C(c3ccc(Br)cc3)[C@H](C1)N2Cc1ccc(F)cc1 (stereo partly drawn)	nt	0.0	nt	nt	nt	-3.9
CC=Cc1ccc2n(c1=O)C[C@@H]1[C@@H](CO)[C@H](C(=O)N3CCc4ccccc4C3)N(C(=O)C3CC3)[C@H]21 (mixture of isomers)	0.7	0.3	nt	nt	97.1*	nt
Clc1cc(Br)ccc1OCCOCCN1CCCC1	24.8*	0.1	3.2	6.6	3.2	4.2
O=C(Cc1cccc(NC(=O)C2CCCN(C(=O)C3CCC3)C2)c1)Nc1ccc(C(=O)N2CCOCC2)cc1 (stereo not drawn)	31.6*	-0.1	3.6	nt	0.0	4.8
O=C(O)c1ccccc1-c1nc(-c2ccccc2)c(-c2ccccc2)[nH]1	-2.0	0.1	13.2*	nt	nt	1.4
COc1ccc(NC(=O)N[C@@H]2CC[C@H](CCNC(=O)Cc3ccncc3)O[C@@H]2CO)cc1	-4.0	1.7	-0.8	-5.1	-1.2	-16.8
O=C(Nc1cccc(-n2cnnn2)c1)C1CCCN(C(=O)Cc2cccc(Cl)c2)C1 (stereo not drawn)	60.5*	0.1	-0.2	-13.4	-3.2	-3.1
COC(=O)C[C@@H]1CC[C@H]2[C@@H](COc3ccc(NC(=O)c4ccc(C(F)(F)F)cc4)cc3C(=O)N2C)O1	99.1*	0.0	0.6	-1.1	-7.4	-7.2
O=C(c1ccc2c(c1)OCO2)N(c1ccccc1)C1C=CS(=O)(=O)C1 (stereo not drawn)	nt	nt	nt	-4.8	0.6	nt
CNC[C@@H]1Oc2ncc(C#CCC(C)C)cc2C(=O)N([C@H](C)CO)C[C@@H]1C	-5.4	0.0	-2.9	nt	nt	-2.2
COc1ccc(NC(=O)Nc2ccc3c(c2)CC(=O)N([C@H](C)CO)C[C@H](C)[C@@H](CN(C)S(=O)(=O)c2cn(C)cn2)O3)cc1	21.6*	0.5	0.3	-9.7	-0.8	nt
O=C(NCc1ccccc1)[C@H]1[C@H](CO)[C@H]2Cn3c(cccc3=O)[C@@H]1N2C(=O)Cc1ccccn1	-3.2	0.1	0.2	nt	1.2	-11.2
C[C@@H]1CN([C@H](C)CO)C(=O)Cc2cc(N(C)C)ccc2O[C@H]1CN(C)CC1CC1	5.0	-0.2	-2.5	1.9	1.9	4.5
CN1[C@H](C(=O)N2CCc3ccccc3C2)[C@@H](CO)[C@@H]2Cn3c(ccc(-c4cccnc4)c3=O)[C@@H]21	-12.1	0.3	2.4	nt	103.5*	13.6
C[C@@H]1CN([C@H](C)CO)C(=O)c2cc(NS(=O)(=O)c3cccs3)ccc2O[C@@H](C)CCCCO[C@H]1CN(C)S(=O)(=O)c1ccccc1	-0.5	0.1	1.8	9.8	nt	-5.9
C[C@H](CO)N1C[C@H](C)[C@@H](CN(C)C(=O)Cc2ccccn2)Oc2ncc(-c3cncnc3)cc2C1=O	1.9	-0.9	0.7	-4.6	58.3	5.5
SMILES	DENV2 CPE rescue	XiGFP reactiv	CFTR F508del cor	PGC1a acetyl inh	Cneo AK release	FN deposit inh
CC(=O)c1sc(NC(=O)c2cc(=O)c3ccccc3o2)nc1C	4.8	0.0	-1.0	nt	-4.5	6.7
CN(C)C(=O)c1ccc(-c2ccc(C3[C@H]4CNC[C@@H]3N4C(=O)NC3CCCC3)cc2)cc1 (stereo partly drawn)	71.5*	0.0	-1.2	nt	nt	-3.3
COc1ccc(S(=O)(=O)Nc2ccc3c(c2)C(=O)N([C@H](C)CO)C[C@@H](C)[C@H](CN(C)C(=O)Nc2ccc(C(F)(F)F)cc2)OCCCC[C@H](C)O3)cc1	10.2	-0.1	-4.8	7.7	-1.1	-7.1
O=C(COC(=O)CN1C(=O)NC2(CCCC2)C1=O)Nc1ccc(C(F)(F)F)cc1[N+](=O)[O-]	31.9*	0.0	-2.1	nt	5.2	9.0
CN(Cc1ccccc1C#N)S(=O)(=O)c1cccs1	1.3	-0.1	0.0	-9.1	3.8	4.1
COc1ccccc1-c1ccc([C@H]2[C@H](CO)N3CCCCN(C(=O)NC4CCCC4)C[C@@H]23)cc1	-1.1	0.2	-0.4	-7.7	-3.0	nt
COc1ccccc1C#Cc1ccc([C@@H]2[C@@H](C#N)N(C(=O)C3CCC3)[C@H]2CO)cc1	21.5*	0.0	3.6	-12.0	5.3	-1.9
C[C@H](CO)N1C[C@H](C)[C@@H](CN(C)C(=O)NC2CCCCC2)Oc2cc(C#Cc3cccc(F)c3)ccc2S1(=O)=O	nt	-0.7	1.2	-10.4	nt	-2.0
COc1ccc(C(O)c2nc(-c3cc(F)cc(F)c3)cs2)cc1 (stereo not drawn)	-7.0	-0.2	0.4	nt	-1.6	3.5
COc1cccc(C(O)c2nc(-c3cc(F)cc(F)c3)cs2)c1 (stereo not drawn)	29.6*	0.0	3.2	nt	0.9	nt
OC(c1ccc(F)c(F)c1)c1nc(-c2ccccc2)cs1 (stereo not drawn)	7.0	0.1	0.7	13.7	11.2	6.1
CN(CCc1ccccn1)C(=O)CCC1CCCN(C(=O)c2cccc(N(C)C)c2)C1 (stereo not drawn)	34.6*	0.0	3.0	0.2	0.5	-0.4
